Rows were chosen to be rich in hits. Some 1.8% of all compounds tested hit in one or more screens of this group.
CHOP UPR activ – activators of apoptotic arm of unfolded protein response (CHOP). 330,000 tested, 0.34% active. AID 449763. activation, % at 10 µM. CHO-CHOP luciferase reporter, UPR activation, luminescence; percent of tunicamycin response over DMSO baseline;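 active = at 10 µM dose, activation of 40% or more, normalized to positive control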;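 note: 100% = tunicamycin at 10 µg/mL and 0% = DMSO alone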
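measured by = luciferase luminescence | assay system = CHO-CHOP cells, stable luciferase reporter of PERK-eIF2a-CHOP signalling | amount = 500 reporter cells seeded per well | timing = 6 h compound exposure at 37 °C after overnight seeding | controls = positive tunicamycin 10 µg/mL, negative DMSO alone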
UPR XBP1 act – activators of adaptive arm of unfolded protein response (XBP1); CHO-XBP1 luciferase reporter, IRE1-XBP1 UPR activation, luminescence; percent of tunicamycin response, DMSO as zero; activation, % at 20 µM; 330,000 tested, 0.33% active;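 active = versus positive control, 20 µM dose yields 30% or more activation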;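 note: 100% = tunicamycin at 10 µg/mL and 0% = DMSO only wells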
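Material: CHO-XBP1 cells stably carrying IRE1-XBP1-driven luciferase reporter / Amount: 1000 cells per well / Compound: 20 µM, 1% DMSO / Times: 6 h treatment, 37 °C / Detection: luciferase luminescence / Measure: % activation of reporter signal versus tunicamycin and DMSO controls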
CRFBP-R2 block – CRF-BP/CRF-R2 complex antagonism; HEK293 CRF-R2/CRF-BP, CRF-induced calcium fluorescence; inhibition, % at 11.8 µM; 350,000 tested, 0.59% active; AID 588475;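 active = inhibition of the ligand-induced calcium signal above about 50% at the single tested concentration, limit read from the data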
697 NFkB inh – inhibitors of the PMA/ionomycin-induced NF-kB reporter in 697 B cells; 697 B-cell NF-kB luciferase reporter, 16 h; inhibition, % at 4 µM; AID 435022; 330,000 tested, 0.33% active; in the data active = inhibition above about 35%
Jurkat NFkB inh – lowers PMA/ionomycin-induced NF-kB signal in Jurkat cells | AID 435003 | PMA/ionomycin-induced NF-kB luciferase reporter, luminescence | 330,000 tested, 0.53% active | inhibition, % at 4 µM; in the data active = inhibition above about 50%
Jurkat NFkB conf – lowers PMA/ionomycin-induced NF-kB signal in Jurkat cells. shares compounds with Jurkat NFkB inh. Jurkat NF-kB luciferase, 16 h. inhibition, % at 4 µM. 2,700 tested, 27% active. AID 435020;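 active = inhibition reaching about 45% at 4 µM in either replicate, limit read from the data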;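 note: plate controls were PMA/ionomycin stimulated DMSO wells for no effect and unstimulated DMSO wells for full effect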
* marks the source's active call; other numbers are inactive results.

Screening CCc1cc(C(=O)N2CCN(C(=O)c3ccco3)CC2)sc1C returned CHOP UPR activ -1, UPR XBP1 act 1, CRFBP-R2 block 5, 697 NFkB inh 6 and Jurkat NFkB inh 12.
`CCC(=O)NC(c1ccc(C)cc1)c1ccc2cccnc2c1O` (centres undefined) gave CHOP UPR activ 23, UPR XBP1 act 17, CRFBP-R2 block -1, 697 NFkB inh -6, Jurkat NFkB inh 55* and Jurkat NFkB conf 76*.
`CCOC(=O)c1ccc(NC(=O)c2nc(S(=O)(=O)Cc3ccccc3)ncc2Cl)cc1` gave CHOP UPR activ -9, UPR XBP1 act -9, CRFBP-R2 block 30, 697 NFkB inh -45 and Jurkat NFkB inh 4.
Screening COCCOc1cc(NC(=O)c2sccc2Oc2ccc([N+](=O)[O-])cc2F)c(Cl)cc1Cl returned CHOP UPR activ -1, UPR XBP1 act -4, CRFBP-R2 block 9, 697 NFkB inh 0 and Jurkat NFkB inh -12.
For COc1cc(/C=N/Nc2nc(N3CCCC3)nc(N3CCCC3)n2)ccc1O the results were CHOP UPR activ 1, UPR XBP1 act 1, CRFBP-R2 block 15, 697 NFkB inh 10 and Jurkat NFkB inh -14.
Cc1csc2ncnc(NC3CCN(Cc4ccccc4)CC3)c12 was read as CHOP UPR activ 10, UPR XBP1 act 2, CRFBP-R2 block -9, 697 NFkB inh -5, Jurkat NFkB inh 68* and Jurkat NFkB conf 58*.
`COc1ccc(N2CC(C(=O)N/N=C/c3ccc(C)cc3)CC2=O)cc1` (centres undefined) gave CHOP UPR activ -4, UPR XBP1 act 0, CRFBP-R2 block -4, 697 NFkB inh -37, Jurkat NFkB inh 55* and Jurkat NFkB conf 18.
For O=C(c1cc([N+](=O)[O-])ccc1N1CCOCC1)N1CCN(c2ccccc2)CC1 the results were CHOP UPR activ 0, UPR XBP1 act 16, 697 NFkB inh -54, Jurkat NFkB inh 74* and Jurkat NFkB conf 33.
COCCN=c1scc(-c2ccco2)n1/N=C/c1ccc(O)c(O)c1O was read as CHOP UPR activ 23, UPR XBP1 act 6, CRFBP-R2 block 0, 697 NFkB inh -15 and Jurkat NFkB inh 0.
Screening Cc1cccn2c(=O)c3cc(C(=O)NC4CCS(=O)(=O)C4)sc3nc12 (centres undefined) returned CHOP UPR activ 2, UPR XBP1 act -2, CRFBP-R2 block 4, 697 NFkB inh 14 and Jurkat NFkB inh 13.
CC(=O)n1cc(Nc2ccc([N+](=O)[O-])cc2)c2ccccc21 was read as CHOP UPR activ 0, UPR XBP1 act 0, CRFBP-R2 block -6, 697 NFkB inh 21 and Jurkat NFkB inh -15.
Screening Cc1ccc(NC(=O)c2scc3c2CCCC3)cc1 returned CHOP UPR activ 4, UPR XBP1 act -3, CRFBP-R2 block -6, 697 NFkB inh -226, Jurkat NFkB inh -231 and Jurkat NFkB conf -122.
Screening C=CC(=O)N(CCC)C(c1ccccc1)c1ccccc1OC (centres undefined) returned CHOP UPR activ 0, UPR XBP1 act -2, CRFBP-R2 block -5, 697 NFkB inh 21 and Jurkat NFkB inh -1.
For O=C1CCc2cc(S(=O)(=O)Nc3ccccc3F)ccc2N1 the results were CHOP UPR activ -2, UPR XBP1 act -3, CRFBP-R2 block 0, 697 NFkB inh 4 and Jurkat NFkB inh 5.
Screening O=C(Oc1cccc(OC(=O)c2ccco2)c1)c1ccco1 returned CHOP UPR activ 0, UPR XBP1 act 0, CRFBP-R2 block 12, 697 NFkB inh 7 and Jurkat NFkB inh -7.
For CCN(CCCNC(=O)C1CCC(=O)N1Cc1ccc(C)cc1)c1cccc(C)c1 (centres undefined) the results were CHOP UPR activ -2, UPR XBP1 act -7, CRFBP-R2 block 15, 697 NFkB inh -7, Jurkat NFkB inh 57* and Jurkat NFkB conf -26.
Cc1cc(/C=C(\C#N)C(=O)Nc2ccccc2F)c(C)[nH]1 was read as CHOP UPR activ 5, UPR XBP1 act 0, CRFBP-R2 block -4, 697 NFkB inh -128, Jurkat NFkB inh -191 and Jurkat NFkB conf -5.
For Cc1ccnc(NC(=O)c2ccc(NS(=O)(=O)/C=C/c3ccccc3)cc2)c1 the results were CHOP UPR activ 5, UPR XBP1 act 1, CRFBP-R2 block -4, 697 NFkB inh -5 and Jurkat NFkB inh -13.
COc1ccc(N(CC(=O)NCCc2cccc(C)c2)S(=O)(=O)c2c(C)noc2C)cc1 was read as CHOP UPR activ 0, UPR XBP1 act -3, CRFBP-R2 block -8, 697 NFkB inh 3 and Jurkat NFkB inh 9.
For Fc1ccc(-c2cn3cc(C(F)(F)F)cc(Cl)c3n2)cc1 the results were CHOP UPR activ 2, UPR XBP1 act 3, CRFBP-R2 block 2, 697 NFkB inh -172, Jurkat NFkB inh -189 and Jurkat NFkB conf -146.
`O=C(Cc1csc(Nc2nc(=S)[nH]c3ccccc23)n1)NCc1ccc(Cl)cc1` gave CHOP UPR activ -1, UPR XBP1 act -3, CRFBP-R2 block 3, 697 NFkB inh 12 and Jurkat NFkB inh 11.
Screening COC(=O)c1ccc(NC(=O)CSc2ccc(-c3ccccn3)nn2)cc1 returned CHOP UPR activ 1, UPR XBP1 act -1, CRFBP-R2 block -9, 697 NFkB inh 7 and Jurkat NFkB inh 13.
Screening NC(=O)CSc1nc(C2CC2)nc2sc3c(c12)CCCC3 returned CHOP UPR activ 5, UPR XBP1 act 13, CRFBP-R2 block -13, 697 NFkB inh -225, Jurkat NFkB inh -189 and Jurkat NFkB conf -70.
`CN(C)c1cc(-c2ccccc2)nc(-c2ccccc2)n1` gave CHOP UPR activ 2, UPR XBP1 act -1, CRFBP-R2 block -14, 697 NFkB inh -2 and Jurkat NFkB inh 5.
Cc1ccc(S(=O)(=O)N2CCC(C(=O)OCC(=O)N(C)C3CCS(=O)(=O)C3)CC2)cc1C (centres undefined) was read as CHOP UPR activ -1, UPR XBP1 act -2, CRFBP-R2 block 0, 697 NFkB inh 16 and Jurkat NFkB inh -6.
`O=C(Sc1cccc2cccnc12)c1ccccc1Br` gave CHOP UPR activ 62*, UPR XBP1 act 0, 697 NFkB inh -97, Jurkat NFkB inh 101* and Jurkat NFkB conf 69*.
`N/C(=N\OC(=O)c1ccc([N+](=O)[O-])cc1)c1ccc(Br)cc1` gave CHOP UPR activ 7, UPR XBP1 act 0, CRFBP-R2 block 5, 697 NFkB inh -80 and Jurkat NFkB inh -47.
Screening CCOC(=O)N1CCN(C(=O)C2CCN(S(=O)(=O)c3ccccc3)CC2)CC1 returned CHOP UPR activ 0, UPR XBP1 act -1, CRFBP-R2 block 18, 697 NFkB inh 0 and Jurkat NFkB inh 10.
